Assay results reported in ChEMBL document CHEMBL3997800, “Discovery of Multitarget Agents Active as Broad-Spectrum Antivirals and Correctors of Cystic Fibrosis Transmembrane Conductance Regulator for Associated Pulmonary Diseases” (J Med Chem, 2017).
The source made the active and inactive calls. The calls are words filed in the database; no cut-off is given here.

What was measured:
[1] = Inhibition of full length recombinant His6-tagged PI4K3beta (unknown origin) expressed in Sf9 insect cells using PI : PS as substrate in presence of [gamma-33P]-ATP by scintillation counting method; set-up: species or system Homo sapiens
[2] = test system: Enterovirus A71; experiment: Antiviral activity against Enterovirus 71 infected in RD cells assessed as reduction in virus-induced cytopathic effect incubated for 2 to 3 days; type: functional, cell-based
How it was run: (§1)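 RD cells seeded at 20 000/well in MEM with 2% FCS and infected with EV71. Three 8-step 1:5 dilution series from 100 μM. Incubated 2-3 days until maximal CPE, then scored for CPE reduction. EC50 is the median of three dose-response curves.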

[3] = test system: Coxsackievirus B3; experiment: Antiviral activity against Coxsackievirus B3 after 2 to 3 days by cell based MTS assay; type: functional; settings: Enterovirus B
[4] = Selectivity index, ratio of CC50 for human RD cells assessed as change in cell morphology to EC50 for Enterovirus 71; type: toxicity; settings: read-out: Ratio CC50/EC50
How it was run: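 SI is CC50/EC50. CC50 is from microscopically detected morphology change in uninfected RD cells and EC50 from the EV71 CPE-reduction assay in RD cells.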

[5] = test system: Poliovirus 1; experiment: Antiviral activity against Poliovirus 1 after 2 to 3 days by cell based MTS assay; type: functional; settings: Enterovirus C
How it was run: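 Vero cells seeded at 20 000/well in MEM with 2% FCS. Three 8-step 1:5 dilution series from 100 μM, then virus, then cells; 2–3 days until maximal CPE. Read-out: 5% MTS for 1.5 h at 37°C, absorbance at 498 nm, expressed as % of untreated controls. EC50 taken as the median of 3 dose-response curves.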

[6] = test system: Cystic fibrosis transmembrane conductance regulator (Homo sapiens), P13569 [F508del]; experiment: Potentiator activity at CFTR F508 deletion mutant (unknown origin) expressed in HEK293 cells assessed as increase in aninon permeability at 10 uM […] by YFP probe based imaging method; type: cell-based
Sequence of Cystic fibrosis transmembrane conductance regulator (Homo sapiens), P13569 [F508del] (P13569 as listed by the source): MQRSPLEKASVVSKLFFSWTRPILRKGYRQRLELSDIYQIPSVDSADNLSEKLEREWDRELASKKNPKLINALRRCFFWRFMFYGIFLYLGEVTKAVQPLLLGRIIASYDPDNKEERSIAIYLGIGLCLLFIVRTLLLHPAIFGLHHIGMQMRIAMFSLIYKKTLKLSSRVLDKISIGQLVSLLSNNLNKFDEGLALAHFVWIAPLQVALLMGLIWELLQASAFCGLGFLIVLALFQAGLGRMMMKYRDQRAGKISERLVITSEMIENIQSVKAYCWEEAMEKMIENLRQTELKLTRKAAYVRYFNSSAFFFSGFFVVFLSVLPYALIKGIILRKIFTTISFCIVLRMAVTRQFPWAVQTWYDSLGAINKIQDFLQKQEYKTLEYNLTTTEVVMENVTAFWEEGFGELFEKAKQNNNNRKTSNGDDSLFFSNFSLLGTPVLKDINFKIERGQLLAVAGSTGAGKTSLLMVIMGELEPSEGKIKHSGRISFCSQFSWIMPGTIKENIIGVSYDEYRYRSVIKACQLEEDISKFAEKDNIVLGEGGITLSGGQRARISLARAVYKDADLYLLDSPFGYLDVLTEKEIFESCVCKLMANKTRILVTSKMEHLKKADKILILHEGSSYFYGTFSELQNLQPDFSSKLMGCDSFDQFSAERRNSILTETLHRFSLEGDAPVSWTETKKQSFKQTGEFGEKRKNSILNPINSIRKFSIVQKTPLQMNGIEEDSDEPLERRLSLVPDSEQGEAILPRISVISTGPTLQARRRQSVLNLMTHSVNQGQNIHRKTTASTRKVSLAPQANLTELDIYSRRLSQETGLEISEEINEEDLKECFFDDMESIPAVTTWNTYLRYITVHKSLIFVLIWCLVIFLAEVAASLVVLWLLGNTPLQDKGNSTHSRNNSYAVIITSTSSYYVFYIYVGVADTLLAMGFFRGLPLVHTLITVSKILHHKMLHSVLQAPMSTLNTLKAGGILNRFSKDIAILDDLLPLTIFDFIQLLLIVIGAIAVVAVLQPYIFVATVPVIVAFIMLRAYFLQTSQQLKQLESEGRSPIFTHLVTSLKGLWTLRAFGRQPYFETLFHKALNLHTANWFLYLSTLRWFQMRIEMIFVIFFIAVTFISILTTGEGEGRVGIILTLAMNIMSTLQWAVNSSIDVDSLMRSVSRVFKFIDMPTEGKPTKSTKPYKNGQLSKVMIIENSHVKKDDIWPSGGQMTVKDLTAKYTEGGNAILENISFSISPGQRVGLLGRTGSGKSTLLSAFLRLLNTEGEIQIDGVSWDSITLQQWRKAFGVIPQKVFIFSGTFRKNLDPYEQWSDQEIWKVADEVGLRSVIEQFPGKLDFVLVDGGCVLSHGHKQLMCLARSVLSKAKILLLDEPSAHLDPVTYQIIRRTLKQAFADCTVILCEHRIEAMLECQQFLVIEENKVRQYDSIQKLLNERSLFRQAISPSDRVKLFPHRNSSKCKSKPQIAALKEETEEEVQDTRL

[7] = Inhibition of full length recombinant His6-tagged PI4K3alpha (unknown origin) expressed in Sf9 insect cells assessed as residual activity at 100 uM using PI : PS as substrate in presence of [gamma-33P]-ATP by scintillation counting method relative to control; settings: Homo sapiens
[8] = Cytotoxicity against human RD cells after 2 to 3 days by MTS method; type: cell-based
How it was run: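 Uninfected RD cells, 20 000/well in 2% FCS medium, run in parallel with the antiviral assay. Three 8-step 1:5 dilution series from 100 μM, 2-3 days. Read-out by 5% MTS, 1.5 h at 37 °C, absorbance 498 nm, as % of untreated controls. CC50 is the 50% metabolic activity point, median of 3 curves.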

[9] = test system: rhinovirus A2; experiment: Antiviral activity against Rhinovirus 2 after 2 to 3 days by cell based MTS assay; type: functional
[10] = test system: Cystic fibrosis transmembrane conductance regulator (Homo sapiens), P13569 [F508del]; experiment: Corrector activity at CFTR F508 deletion mutant (unknown origin) expressed in HEK293 cells assessed as increase in steady-state level of F508 deletion mutant at plasma membrane at 10 uM preincubated for 24 hrs followed by compound washout by pHTomato dye based fluorescence imaging method; type: cell-based
How it was run: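 HEK293 cells were transiently transfected (Lipofectamine 2000) with F508del-CFTR-pHTomato plus co-expressed soluble eGFP, then kept 24 h at 37 °C. Next, 24 h at 30 °C with 10 μM drug. Imaging in pH 7.4 HEPES buffer, then extracellular pH shifted to ~6.5 (MES) and ~8.8 (Tris). The eGFP-normalized fluorescence rise (ΔF) estimates membrane CFTR.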

[11] = Cytotoxicity against human RD cells assessed as change in cell morphology by microscopic method; type: cell-based
How it was run: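 Uninfected, compound-treated RD cells were inspected by microscope. CC50 was taken from microscopically detectable alteration of cell morphology.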

[12] = test system: enterovirus D68; experiment: Antiviral activity against Enterovirus 68 after 2 to 3 days; type: functional
[13] = test system: Echovirus E11; experiment: Antiviral activity against Echovirus 11 after 2 to 3 days; type: functional; settings: Enterovirus B
[14] = test system: rhinovirus B14; experiment: Antiviral activity against Rhinovirus 14 after 2 to 3 days by cell based MTS assay; type: functional
[15] = Selectivity index, ratio of CC50 for human RD cells to EC50 for Enterovirus 71; type: toxicity; settings: read-out: Ratio CC50/EC50
How it was run: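 SI is CC50/EC50. CC50 is from the MTS assay on uninfected RD cells and EC50 from the EV71 CPE-reduction assay, both medians of three dose-response curves run in parallel.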

[16] = molecular target: PI3-kinase p110-alpha/p85-alpha (Homo sapiens) (UniProt P27986+P42336); experiment: Inhibition of full length recombinant human N-terminal His6-tagged PI3Kalpha (1 to 1068 residues)/full length human N-terminal myc-tagged P85alpha (1 to 724 residues) expressed in Sf9 insect cells assessed as residual activity at 100 uM using PI : PS as substrate in presence of [gamma-33P]-ATP by scintillation counting method relative to control
[17] = test system: Enterovirus A71; experiment: Antiviral activity against Enterovirus 71 infected in RD cells assessed as reduction in virus-induced cytopathic effect; type: functional, cell-based; settings: Enterovirus A; how it was run: as §1
[18] = Enterovirus A, RD, read-out: EC50

Row | SMILES | EC50 [2] | IC50 ([1]; read-out: IC50) [µM] | Activity [6] | Activity [7] [%] | CC50 [8] [µM] | EC50 [2, 18] [µM] | selectivity ratio [15] | Activity [16] [%] | also measured
1 | COc1ccc(Cl)cc1Nc1nnc(-c2csc(NC(=O)C(C)(C)C)n2)o1 | Not Active |  |  |  |  |  |  |  | IC50 [1]: Not Active
2 | CC(=O)c1cccc(NC(=S)Nc2cccc(NC(=O)C(C)(C)C)c2)c1 | Not Active |  |  |  |  |  |  |  | IC50 [1]: Not Active
3 | CCC(=O)Nc1nc(C)c(-c2csc(Nc3cccc(C(C)=O)c3)n2)s1 |  | 0.27 | inactive | 72 | 10.1 | 0.38 | 26.6 | 40 | EC50 [3]: 2.16 µM; selectivity ratio [4]: 23.6; EC50 [5]: < 1.52 µM; EC50 ([9]; Rhinovirus A, read-out: EC50): > 259 µM; Activity [10]: Active; CC50 [11]: 6.37 µM; EC50 [12]: Not Active; EC50 [13]: 0.97 µM; EC50 [14]: Not Active
4 | CC(=O)Nc1nc(C)c(-c2csc(Nc3cccc(C(C)=O)c3)n2)s1 |  | 0.48 | inactive | 52 | 16.5 | 0.92 | 17.9 | 37 | EC50 [3]: 2.17 µM; selectivity ratio [4]: 10.6; EC50 [5]: 3.09 µM; EC50 [9]: Not Active; CC50 [11]: 9.73 µM; EC50 [12]: Not Active; EC50 [13]: 1.57 µM; EC50 ([14]; Rhinovirus B, read-out: EC50): > 268 µM
5 | CC(=O)c1cccc(Nc2nc(-c3sc(NC(=O)c4ccc(C)cc4)nc3C)cs2)c1 |  | > 50 |  |  |  | > 55.7 |  |  | 
6 | CC(=O)Nc1nc(C)c(-c2csc(Nc3ccccc3)n2)s1 |  | 2.48 | inactive | 58 | 18.6 | 1.93 | 9.64 | 81 | 
7 | CC(=O)c1cccc(Nc2nc(-c3sc(NC(=O)NC45CC6CC(CC(C6)C4)C5)nc3C)cs2)c1 | Not Active | 12.4 |  |  |  |  |  |  | 
8 | CC(=O)c1cccc(Nc2nc(-c3sc(NC(=S)Nc4ccccc4)nc3C)cs2)c1 | Not Active | > 50 |  |  |  |  |  |  | 
9 | CC(=O)c1cccc(Nc2nc(-c3sc(NC(=O)c4ccc(I)cc4)nc3C)cs2)c1 |  | > 50 |  |  |  | > 44.6 |  |  | 
10 | CC(=O)c1cccc(Nc2nc(-c3sc(NC(=O)C(F)(F)F)nc3C)cs2)c1 |  | 21.9 | inactive | 73 | 25.8 | 2 | 12.9 | 85 | EC50 [3]: 3.87 µM; selectivity ratio [4]: 15; EC50 [5]: 2.86 µM; EC50 ([9]; Rhinovirus A, read-out: EC50): 10.6 µM; CC50 [11]: 30.1 µM; EC50 [13]: 3.51 µM; EC50 ([14]; Rhinovirus B, read-out: EC50): 10.6 µM
11 | CCC(=O)Nc1nc(C)c(-c2csc(Nc3ccc(N(C)C)cc3)n2)s1 |  | 50 |  |  | 51.6 | 8.58 | 6 |  | CC50 [11]: 142 µM
12 | CC(=O)Nc1nc(C)c(-c2c[nH]c(Nc3cccc(C(C)=O)c3)n2)s1 |  | > 50 |  |  | 85.7 | > 90.2 |  |  | CC50 [11]: 64.2 µM
13 | CC(=O)c1cccc(Nc2nc(-c3sc(NC(=O)NC4CCCCC4)nc3C)cs2)c1 |  | 1.82 |  |  | 8.87 | 2 | 4.4 |  | 
14 | CC(=O)Nc1cccc(NC(=S)Nc2cccc(C(C)=O)c2)c1 | Not Active |  |  |  |  |  |  |  | IC50 [1]: Not Active
15 | CC(=O)c1cccc(Nc2nc(-c3sc(NC(=O)NCc4ccc(Cl)cc4)nc3C)cs2)c1 |  | 3.95 |  |  | 20.9 | 4.77 | 4.4 |  | 
16 | CC(=O)Nc1nc(C)c(-c2csc(Nc3cccc(O)c3)n2)s1 | Not Active | 2.63 |  |  |  |  |  |  | 
17 | CC(=O)c1cccc(Nc2nc(-c3sc(NC(=O)Nc4ccccc4)nc3C)cs2)c1 | Not Active | 7.69 |  |  |  |  |  |  | 
18 | CC(=O)c1cccc(Nc2nc(-c3sc(NC(=O)C(C)(C)C)nc3C)cs2)c1 |  | 0.32 | inactive | 71 | 7.94 | 0.27 | 29.4 | 93 | selectivity ratio [4]: 32.7; EC50 [5]: < 1.41 µM; EC50 ([9]; Rhinovirus A, read-out: EC50): 2.01 µM; CC50 [11]: 8.83 µM; EC50 ([12]; Enterovirus D, read-out: EC50): 1.38 µM; EC50 [13]: 0.72 µM; EC50 ([14]; Rhinovirus B, read-out: EC50): 4.85 µM
19 | COc1ccc(Cl)cc1Nc1nnc(-c2csc(NC(=O)C(C)(C)C)n2)s1 | Not Active |  |  |  |  |  |  |  | IC50 [1]: Not Active
20 | CC(=O)c1cccc(Nc2nc(-c3sc(NC(=O)c4ccccc4)nc3C)cs2)c1 |  | 18.9 | inactive | 81 | 5.75 | 0.51 | 11.3 | 54 | EC50 [3]: 2.19 µM; selectivity ratio [4]: 23.1; EC50 [5]: 2.23 µM; EC50 ([9]; Rhinovirus A, read-out: EC50): 2.05 µM; Activity [10]: Active; CC50 [11]: 11.8 µM; EC50 [12]: Not Active; EC50 [13]: 1.77 µM; EC50 ([14]; Rhinovirus B, read-out: EC50): > 230 µM
21 | CC(=O)Nc1nc(C)c(-c2csc(Nc3ccc(C(C)=O)cc3)n2)s1 |  | 3.71 | inactive | 73 | 5.59 | 0.68 | 8.2 | 100 | 
22 | CC(=O)c1cccc(Nc2nc(-c3sc(NC(=S)NC4CCCCC4)nc3C)cs2)c1 | Not Active | > 50 |  |  |  |  |  |  | 
23 | COc1ccc(-c2c(C)nn3c(NCCN4CCOCC4)cc(C)nc23)cc1OC |  |  |  |  |  |  |  |  | EC50 [17]: 0.73 µM
24 | COc1cccc(Nc2nc(-c3sc(NC(C)=O)nc3C)cs2)c1 |  | 1.55 | inactive | 71 | 9.17 | 1.2 | 5.9 | 51 | 
